ChEMBL document CHEMBL4392821
Active and inactive are the calls of the source. Square brackets hold non-standard residues; d marks the D form. Peptide text beside a SMILES is read from it. * marks the point of attachment. ξ: configuration not given here. X1 = CCCCCCCCCCCCCCCC(=O)OCC(C*)OC(=O)CCCCCCCCCCCCCCC; Palmitoyl = CCCCCCCCCCCCCCCC(=O)*; ξC = NC(CS)C(=O)O

Key:
Homo sapiens [1] = organism: Homo sapiens; experiment: Agonist activity at human TLR1/TLR2 L350A mutant expressed in HEK293T cells coexpressing NF-kappaB-driven luciferase reporter at 20 ng/ml after 6 hrs by luciferase reporter gene assay; type: cell-based
How it was run: (§1)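 HEK293T cells stably carrying an NF-κB-driven luciferase reporter, in DMEM, were plated 18 h before transfection. They were co-transfected by lipofection with WT or point-mutant human TLR(2–1) and TLR(1–2) ectodomain/TIR-swap chimeras, and expression was checked by immunoblot. After 24 h, cells were stimulated for 6 h with 100 nM agonist or 20 or 50 ng/mL Pam3CSK4, then lysed for a luciferase read-out.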

[2] = molecular target: Toll-like receptor 1/2 (Homo sapiens) (UniProt O60603+Q15399); experiment: Induction of human TLR2/TLR1 heterodimerization expressed in insect Hi5 cells by size exclusion chromatography
How it was run: (§2)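 Human TLR1 and TLR2 ectodomains were made in Hi5 insect cells, partially deglycosylated, and had the protein A tag cleaved by thrombin before purification. Protein at 1 μM (each alone, or both together) was incubated with 30 μM ligand in 25 mM HEPES pH 8.0, 150 mM NaCl, 10% DMSO for 4 h at room temperature. Dimer formation was then analysed by analytical gel filtration on Superdex 200.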

Homo sapiens [3] = organism: Homo sapiens; experiment: Agonist activity at human TLR2/TLR1 F312A mutant expressed in HEK293T cells coexpressing NF-kappaB-driven luciferase reporter at 50 ng/ml after 6 hrs by luciferase reporter gene assay; type: cell-based; how it was run: as §1
Homo sapiens [4] = organism: Homo sapiens; experiment: Agonist activity at human TLR1/TLR2 L328A mutant expressed in HEK293T cells coexpressing NF-kappaB-driven luciferase reporter at 20 ng/ml after 6 hrs by luciferase reporter gene assay; type: cell-based; how it was run: as §1
[5] = molecular target: T1, Toll-like receptor 1 (Homo sapiens) (UniProt Q15399); experiment: Induction of human TLR1 homodimerization expressed in insect Hi5 cells by size exclusion chromatography; how it was run: as §2
T1 sequence (whole entry): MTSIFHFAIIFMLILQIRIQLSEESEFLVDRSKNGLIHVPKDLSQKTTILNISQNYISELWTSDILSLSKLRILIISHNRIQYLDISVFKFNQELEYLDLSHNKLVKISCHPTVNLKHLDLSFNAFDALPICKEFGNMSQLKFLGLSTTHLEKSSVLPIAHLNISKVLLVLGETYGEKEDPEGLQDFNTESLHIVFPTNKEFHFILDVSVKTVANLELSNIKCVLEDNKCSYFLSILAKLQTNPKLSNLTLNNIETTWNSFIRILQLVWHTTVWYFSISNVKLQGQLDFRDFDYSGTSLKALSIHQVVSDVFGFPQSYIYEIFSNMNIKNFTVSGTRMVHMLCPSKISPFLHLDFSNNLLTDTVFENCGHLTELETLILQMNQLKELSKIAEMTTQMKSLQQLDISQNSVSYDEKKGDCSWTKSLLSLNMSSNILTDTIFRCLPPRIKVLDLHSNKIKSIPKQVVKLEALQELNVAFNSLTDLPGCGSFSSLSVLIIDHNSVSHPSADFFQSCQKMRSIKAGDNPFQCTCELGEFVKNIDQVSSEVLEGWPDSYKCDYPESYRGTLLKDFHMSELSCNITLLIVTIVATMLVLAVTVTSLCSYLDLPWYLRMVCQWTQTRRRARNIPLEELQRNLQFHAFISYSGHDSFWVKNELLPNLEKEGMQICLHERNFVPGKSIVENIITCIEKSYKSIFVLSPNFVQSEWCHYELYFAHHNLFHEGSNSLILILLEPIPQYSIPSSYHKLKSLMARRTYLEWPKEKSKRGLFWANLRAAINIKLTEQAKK

Homo sapiens [6] = organism: Homo sapiens; experiment: Agonist activity at human TLR1/TLR2 Y332A mutant expressed in HEK293T cells coexpressing NF-kappaB-driven luciferase reporter at 20 ng/ml after 6 hrs by luciferase reporter gene assay; type: cell-based; how it was run: as §1
Homo sapiens [7] = organism: Homo sapiens; experiment: Agonist activity at human TLR1/TLR2 F349A mutant expressed in HEK293T cells coexpressing NF-kappaB-driven luciferase reporter at 20 ng/ml after 6 hrs by luciferase reporter gene assay; type: cell-based; how it was run: as §1
Homo sapiens [8] = organism: Homo sapiens; experiment: Agonist activity at human TLR2/TLR1 H340A mutant expressed in HEK293T cells coexpressing NF-kappaB-driven luciferase reporter at 50 ng/ml after 6 hrs by luciferase reporter gene assay; type: cell-based; how it was run: as §1
Homo sapiens [9] = organism: Homo sapiens; experiment: Agonist activity at human TLR2/TLR1 F314A mutant expressed in HEK293T cells coexpressing NF-kappaB-driven luciferase reporter at 50 ng/ml after 6 hrs by luciferase reporter gene assay; type: cell-based; how it was run: as §1
[10] = molecular target: Toll-like receptor 2 (Homo sapiens) (UniProt O60603); experiment: Induction of human TLR2 homodimerization expressed in insect Hi5 cells by size exclusion chromatography; how it was run: as §2
Homo sapiens [11] = organism: Homo sapiens; experiment: Agonist activity at human TLR1/TLR2 D327A mutant expressed in HEK293T cells coexpressing NF-kappaB-driven luciferase reporter at 20 ng/ml after 6 hrs by luciferase reporter gene assay; type: cell-based; how it was run: as §1
Homo sapiens [12] = organism: Homo sapiens; experiment: Agonist activity at human TLR1/TLR2 V348A mutant expressed in HEK293T cells coexpressing NF-kappaB-driven luciferase reporter at 20 ng/ml after 6 hrs by luciferase reporter gene assay; type: cell-based; how it was run: as §1
Homo sapiens [13] = organism: Homo sapiens; experiment: Agonist activity at human TLR1/TLR2 Y323A mutant expressed in HEK293T cells coexpressing NF-kappaB-driven luciferase reporter at 20 ng/ml after 6 hrs by luciferase reporter gene assay; type: cell-based; how it was run: as §1
Homo sapiens [14] = organism: Homo sapiens; experiment: Agonist activity at human TLR2/TLR1 V339A mutant expressed in HEK293T cells coexpressing NF-kappaB-driven luciferase reporter at 50 ng/ml after 6 hrs by luciferase reporter gene assay; type: cell-based; how it was run: as §1
Homo sapiens [15] = organism: Homo sapiens; experiment: Agonist activity at human TLR1/TLR2 Y376 mutant expressed in HEK293T cells coexpressing NF-kappaB-driven luciferase reporter at 20 ng/ml after 6 hrs by luciferase reporter gene assay; type: cell-based; how it was run: as §1
Homo sapiens [16] = organism: Homo sapiens; experiment: Agonist activity at human TLR2/TLR1 W258A mutant expressed in HEK293T cells coexpressing NF-kappaB-driven luciferase reporter at 50 ng/ml after 6 hrs by luciferase reporter gene assay; type: cell-based; how it was run: as §1
Homo sapiens [17] = organism: Homo sapiens; experiment: Agonist activity at human TLR2/TLR1 I319A mutant expressed in HEK293T cells coexpressing NF-kappaB-driven luciferase reporter at 50 ng/ml after 6 hrs by luciferase reporter gene assay; type: cell-based; how it was run: as §1
Homo sapiens [18] = organism: Homo sapiens; experiment: Agonist activity at human TLR2/TLR1 Y320A mutant expressed in HEK293T cells coexpressing NF-kappaB-driven luciferase reporter at 50 ng/ml after 6 hrs by luciferase reporter gene assay; type: cell-based; how it was run: as §1
Homo sapiens [19] = organism: Homo sapiens; experiment: Agonist activity at human TLR1/TLR2 Y325A mutant expressed in HEK293T cells coexpressing NF-kappaB-driven luciferase reporter at 20 ng/ml after 6 hrs by luciferase reporter gene assay; type: cell-based; how it was run: as §1

Measured: Activity

Toll-like receptor 2 (Homo sapiens), sequence (O60603 whole entry): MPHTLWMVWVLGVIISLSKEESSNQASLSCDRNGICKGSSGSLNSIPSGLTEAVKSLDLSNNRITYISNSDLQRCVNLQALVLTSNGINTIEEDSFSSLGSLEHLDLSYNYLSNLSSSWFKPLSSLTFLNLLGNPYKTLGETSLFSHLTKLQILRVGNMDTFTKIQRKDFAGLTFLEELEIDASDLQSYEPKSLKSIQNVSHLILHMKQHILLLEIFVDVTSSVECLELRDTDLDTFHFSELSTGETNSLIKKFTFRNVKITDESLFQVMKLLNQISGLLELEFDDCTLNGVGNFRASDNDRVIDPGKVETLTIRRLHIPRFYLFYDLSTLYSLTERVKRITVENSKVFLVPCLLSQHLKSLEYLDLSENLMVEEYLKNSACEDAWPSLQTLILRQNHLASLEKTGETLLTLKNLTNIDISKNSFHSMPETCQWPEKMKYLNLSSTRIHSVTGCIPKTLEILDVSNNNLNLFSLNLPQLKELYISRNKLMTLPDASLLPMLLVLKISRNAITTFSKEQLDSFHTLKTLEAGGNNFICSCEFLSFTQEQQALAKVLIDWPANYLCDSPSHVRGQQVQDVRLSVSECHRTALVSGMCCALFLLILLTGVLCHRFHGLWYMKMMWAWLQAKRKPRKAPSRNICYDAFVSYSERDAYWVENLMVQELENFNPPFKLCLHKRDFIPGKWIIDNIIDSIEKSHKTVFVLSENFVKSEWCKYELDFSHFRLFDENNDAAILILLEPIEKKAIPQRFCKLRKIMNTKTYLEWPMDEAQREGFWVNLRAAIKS

CCCCCCCCCCCCCCCC(=O)NC(CSCC(COC(=O)CCCCCCCCCCCCCCC)OC(=O)CCCCCCCCCCCCCCC)C(=O)N[C@@H](CO)C(=O)N[C@@H](CCCCN)C(=O)N[C@@H](CCCCN)C(=O)N[C@@H](CCCCN)C(=O)N[C@@H](CCCCN)C(=O)O (some centres undefined) (Palmitoyl-[ξC](X1)SKKKK-OH)
active: [2]
inactive: Homo sapiens [1] | Homo sapiens [3] | Homo sapiens [4] | [5] | Homo sapiens [6] | Homo sapiens [7] | Homo sapiens [8] | Homo sapiens [9] | [10] | Homo sapiens [11] | Homo sapiens [12] | Homo sapiens [13] | Homo sapiens [14] | Homo sapiens [15] | Homo sapiens [16] | Homo sapiens [17] | Homo sapiens [18] | Homo sapiens [19]
